Consider 23 compounds from ChEMBL document CHEMBL1143394, “Benzopyridooxathiazepine derivatives as novel potent antimitotic agents” (Bioorg Med Chem, 2009).

Some results are limits rather than exact numbers.

The subject of data set [1] is L1210. The experiment in a line: Cytotoxicity against mouse L1210 cells after 48 hrs by MTT assay. The format is functional, cell-based. The conditions noted are these: L1210, 48 h. Summed up: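 Murine L1210 cells in RPMI 1640 with 10% FCS, glutamine, antibiotics and HEPES pH 7.4, exposed 48 h to graded concentrations. MTT added for 4 h at 37 °C, formazan dissolved in DMSO, OD 540 nm. IC50 (50% OD reduction vs untreated controls) by linear regression on linear zone of dose–response; triplicate.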

Data set [2] has as its system A549. Put plainly: Cytotoxicity against human A549 cells after 96 hrs by MTA assay. It is filed as functional. In a few lines:
(§1)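 Adherent DU145, HT29, A549, KB 3-1 and KB-A1 cells grown in RPMI 1640 with 10% FCS, 2 mM glutamine, antibiotics and HEPES pH 7.4. Seeded, grown 2 days, then exposed to compound 96 h (about 4 doubling times). MTT added for 4 h at 37 °C, formazan dissolved in DMSO, read at 540 nm. IC50 from linear regression on linear part of dose–response; triplicate.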

The nature of data set [3]: Inhibition of tubulin polymerization.
Data set [4] concerns P388. The experiment in a line: Antitumor activity against mouse P388 cells xenografted in B6D2F1 mouse at 100 mg/kg, iv relative to control. It is filed as functional. In a few lines:
(§2)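 P388 leukaemia cells inoculated ip at 10⁶ cells/mouse into B6D2F1 mice on day 0; compound given once ip or iv on day 1. Result expressed as % T/C = median survival time of treated over untreated controls ×100.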

Data set [5] in a line: Metabolic stability in mouse liver microsomes assessed as bioavailability. The format is ADME, Microsome. Particulars: read-out: Metabolic Bioavailability. On the technique in general: Microsomes from liver hold many membrane-bound enzymes, among them those of drug oxidation.
Data set [6] concerns DU-145. The experiment in a line: Cytotoxicity against human DU145 cells after 96 hrs by MTA assay. The format is functional. Summed up: as §1
Data set [7] deals with L1210. The experiment in a line: Cell cycle arrest in mouse L1210 cells assessed as accumulation at G1 phase at 25 nM after 21 hrs by flow cytometry using propidium iodide staining. It is filed as functional. In a few lines: (§3)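 L1210 cells exposed to compound for 21 h (two doubling times), fixed in 70% ethanol, washed, stained 30 min at 20 °C in D-PBS with RNAse and propidium iodide; 10⁴ cells per sample analysed by flow cytometry for G1, S, G2+M and 8N (tetraploid) fractions.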

Data set [8] is described as follows: Cytotoxicity against human KB-3-1 cells after 96 hrs by MTA assay. It is filed as functional. Summed up:
as §1

For data set [9], the system named is HT-29. Put plainly: Cytotoxicity against human HT29 cells after 96 hrs by MTA assay. The format is functional. Summed up:
as §1

Data set [10] concerns P388. Put plainly: Antitumor activity against mouse P388 cells xenografted in B6D2F1 mouse at 50 to 100 mg/kg, ip relative to control. It is filed as functional. Particulars: dose mg/kg 50-100; route intraperitoneal. In a few lines:
as §2

In data set [11] the test system is P388. Put plainly: Antitumor activity against mouse P388 cells xenografted in B6D2F1 mouse assessed as survivality at 100 mg/kg, iv. The format is functional. Summed up: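 P388 murine leukemia cells inoculated intraperitoneally (10⁶ cells/mouse) into B6D2F1 mice on day 0. Single intravenous dose given on day 1. Readout is percent T/C: median survival time of treated mice divided by median survival time of controls, ×100.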

Data set [12] can be described thus: Metabolic stability in human liver microsomes assessed as bioavailability. The conditions noted are these: read-out: Metabolic Bioavailability. It is filed as ADME, Microsome.
The test system of data set [13] is L1210. The experiment in a line: Cell cycle arrest in mouse L1210 cells assessed as accumulation of tetraploid cells at 25 nM after 21 hrs by flow cytometry using propidium iodide staining. It is filed as functional. In a few lines:
as §3

Data set [14] has as its system P388. Put plainly: Antitumor activity against mouse P388 cells xenografted in B6D2F1 mouse assessed as survivality at 50 to 100 mg/kg, ip. Particulars: dose mg/kg 50-100, route intraperitoneal. It is filed as functional.
For data set [15], the system named is L1210. The experiment in a line: Cell cycle arrest in mouse L1210 cells assessed as accumulation at S phase at 25 nM after 21 hrs by flow cytometry using propidium iodide staining. It is filed as functional. In a few lines:
as §3

The nature of data set [16]: Cytotoxicity against adriamycin-resistant human KB-A1 cells after 96 hrs by MTA assay. It is filed as functional. Summed up: as §1
Data set [17] deals with L1210. Put plainly: Cell cycle arrest in mouse L1210 cells assessed as accumulation at G2/M phase at 25 nM after 21 hrs by flow cytometry using propidium iodide staining. The format is functional. Summed up: as §3
(In general: Flow cytometry measures light scatter and fluorescence of single cells or particles in a stream.)

Data set [18] has as its system L1210. Put plainly: Cell cycle arrest in mouse L1210 cells assessed as accumulation of tetraploid cells at 200 nM after 21 hrs by flow cytometry using propidium iodide staining. The format is functional. Summed up: as §3
The test system of data set [19] is L1210. The experiment in a line: Cell cycle arrest in mouse L1210 cells assessed as accumulation at G2/M phase at 200 nM after 21 hrs by flow cytometry using propidium iodide staining. It is filed as functional. In a few lines:
as §3

In data set [20] the test system is L1210. The experiment in a line: Cell cycle arrest in mouse L1210 cells assessed as accumulation at G1 phase at 200 nM after 21 hrs by flow cytometry using propidium iodide staining. It is filed as functional. Summed up: as §3
The subject of data set [21] is L1210. The experiment in a line: Cell cycle arrest in mouse L1210 cells assessed as accumulation at S phase at 200 nM after 21 hrs by flow cytometry using propidium iodide staining. The format is functional. Summed up: as §3
Data set [22] has as its system L1210. The experiment in a line: Cell cycle arrest in mouse L1210 cells assessed as accumulation at G1 phase at 100 nM after 21 hrs by flow cytometry using propidium iodide staining. It is filed as functional. In a few lines:
as §3

The subject of data set [23] is L1210. The experiment in a line: Cell cycle arrest in mouse L1210 cells assessed as accumulation at S phase at 100 nM after 21 hrs by flow cytometry using propidium iodide staining. It is filed as functional. Summed up:
as §3

The subject of data set [24] is L1210. Put plainly: Cell cycle arrest in mouse L1210 cells assessed as accumulation at G2/M phase at 100 nM after 21 hrs by flow cytometry using propidium iodide staining. The format is functional. Summed up:
as §3

In data set [25] the test system is L1210. Put plainly: Cell cycle arrest in mouse L1210 cells assessed as accumulation of tetraploid cells at 100 nM after 21 hrs by flow cytometry using propidium iodide staining. The format is functional. In a few lines:
as §3

Data set [26] has as its system L1210. The experiment in a line: Cell cycle arrest in mouse L1210 cells assessed as accumulation at G2/M phase at 50 nM after 21 hrs by flow cytometry using propidium iodide staining. The format is functional. Summed up:
as §3

Data set [27] has as its system L1210. Put plainly: Cell cycle arrest in mouse L1210 cells assessed as accumulation of tetraploid cells at 50 nM after 21 hrs by flow cytometry using propidium iodide staining. The format is functional. In a few lines: as §3
Data set [28] deals with L1210. The experiment in a line: Cell cycle arrest in mouse L1210 cells assessed as accumulation at G1 phase at 50 nM after 21 hrs by flow cytometry using propidium iodide staining. It is filed as functional. Summed up: as §3
The test system of data set [29] is L1210. Put plainly: Cell cycle arrest in mouse L1210 cells assessed as accumulation at S phase at 50 nM after 21 hrs by flow cytometry using propidium iodide staining. It is filed as functional. In a few lines:
as §3

Take `COc1ccc(CCCN2C=CC=C3C2=Nc2ccccc2OS3(=O)=O)cc1`: half-maximal inhibition in [1] (IC50) was put at 8.6 µM.

For the compound `COc1ccc(CCCN2c3ccccc3OS(=O)(=O)c3cccnc32)cc1`, half-maximal inhibition in data set [1] (IC50) required 15.4 µM.

Take `O=S1(=O)Oc2ccccc2N=C2C1=CC=CN2CCc1cccc2ccccc12`: the midpoint of inhibition in [1], the IC50, lay at 9.6 µM.

On to `COc1ccc(CCN2C=CC=C3C2=Nc2ccccc2OS3(=O)=O)cc1`, for which 0.0095 µM corresponded to half-maximal inhibition in [1] (IC50). The Activity in [2] is 11.5 nM; in data set [6], 17 nM; in data set [7], 4%; in [8] it was 16 nM; in data set [9], 10 nM; in data set [11] it was 41%. Besides, the Activity was determined as 60% in data set [13]; 61% in data set [14]; 3% in data set [15]; 13.2 nM in [16]; 25% in data set [17]. Further, the INH in data set [3] came out at 2.2 µM. In addition, the results for the T/C in [4] and in [10] were 141% and 161%, respectively. The bioavailability in data set [5] and in data set [12] was below 12% each time.

As for `COc1cc([C@@H]2c3cc4c(cc3C[C@H]3COC(=O)[C@@H]32)OCO4)cc(OC)c1OC`, the INH in [3] turned out to be 2.4 µM.

On to `COc1cc(CCN2c3ccccc3OS(=O)(=O)c3cccnc32)cc(OC)c1OC`, for which the midpoint of inhibition in data set [1], the IC50, lay at 36.8 µM.

Turning to `O=S1(=O)Oc2ccccc2N=C2C1=CC=CN2CCc1ccc(-c2ccccc2)cc1`, it took 5 µM to reach half-maximal inhibition in [1] (IC50).

Take `COc1ccc(CCN2C=CC=C3C2=Nc2cc(OC)ccc2OS3(=O)=O)cc1`: the IC50 (usually the concentration that gives 50% inhibition) in data set [1] turned out to be 0.043 µM. In addition, the Activity was found to be 99.1 nM in data set [2]; 59% in data set [18]; 22% in data set [19]; 8% in [20]; 116 nM in [6]; 11% in data set [21].

For `COc1ccc(CCN2c3ccccc3OS(=O)(=O)c3cccnc32)cc1`, it took 26.5 µM to reach half-maximal inhibition in [1] (IC50).

For the compound `O=S1(=O)Oc2ccccc2N=C2C1=CC=CN2CCc1ccc(OCc2ccccc2)cc1`, the IC50 in data set [1] is above 100 µM.

In turn, `O=S1(=O)Oc2ccccc2N(CCc2cccc3ccccc23)c2ncccc21` yielded an IC50 in [1] above 100 µM.

For `COc1ccccc1CCN1c2ccccc2OS(=O)(=O)c2cccnc21`, in data set [1], the IC50 is above 10 µM.

`COc1ccc(CCN2c3cc(OC)ccc3OS(=O)(=O)c3cccnc32)cc1`: half-maximal inhibition in data set [1] (IC50) was put at 11.2 µM.

In the case of `COc1cccc(CCN2C=CC=C3C2=Nc2ccccc2OS3(=O)=O)c1`, the IC50 in data set [1] came to 0.8 µM.

As for `COc1ccc(CCN2C=CC=C3C2=Nc2cc(C)ccc2OS3(=O)=O)cc1`, in data set [1], the IC50 was 0.037 µM. For the same compound, the Activity in data set [22] worked out at 4%; in [9], 50.2 nM; in data set [23], 3%; in [24], 17%; in data set [25] it was 75%.

`COc1ccc(CCN2C=CC=C3C2=Nc2ccccc2NS3(=O)=O)cc1`: the half-maximal inhibitory concentration (IC50) in data set [1] turned out to be 0.3 µM.

`O=S1(=O)Oc2ccccc2N=C2C1=CC=CN2CCc1ccc(O)cc1` registered an IC50 in data set [1] of 0.6 µM.

`COc1ccc(CN2c3ccccc3OS(=O)(=O)c3cccnc32)cc1` registered a half-maximal inhibitory concentration (IC50) in [1] of 0.77 µM.

As to `COc1ccccc1CCN1C=CC=C2C1=Nc1ccccc1OS2(=O)=O`, the midpoint of inhibition in data set [1], the IC50, lay at 14.8 µM.

Turning to `COc1ccc(CCN2c3cc(C)ccc3OS(=O)(=O)c3cccnc32)cc1`, the IC50 in data set [1] turned out to be 22.5 µM.

`COc1cc(CCN2C=CC=C3C2=Nc2ccccc2OS3(=O)=O)cc(OC)c1OC` gave an IC50 in [1] of 27.7 µM.

In [1], `COc1ccc(CN2C=CC=C3C2=Nc2ccccc2OS3(=O)=O)cc1` had an IC50 of 3.2 µM.

In turn, `COc1ccc(CCN2C=CC=C3C2=Nc2cc(Cl)ccc2OS3(=O)=O)cc1` came in with a half-inhibitory concentration (IC50) in [1] of 0.027 µM. Besides, the Activity in data set [26] is 29%; in data set [6] it was 42.3 nM; in [9], 27.1 nM; in data set [27] it was 65%; in data set [28] it was 3%; in data set [29] it was 3%.
